From the array DNA melting data of Ke et al. (doi:10.1101/2024.01.08.574731)

Columns and labels:
[1] = melting temperature; fluorescence melt of hairpins on a sequencing array, two-state fit, raised by 9.35 °C to match UV melts; conditions: sodium 0.088 M
Procedure, shortened: (§1)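 Folding enthalpy and melting temperature come from bootstrapped two-state fits to Cy3 fluorescence of library hairpins carrying annealed Cy3 and quencher oligos on a sequenced MiSeq flow cell. Imaging was done in 50 mM Na-HEPES pH 8.0, 25 mM NaCl, stepping by 2.5 °C up to 60 °C, and signals were normalised to pre-quench Cy3 and to control constructs. Results of four replicates were combined by inverse variance, and fitted temperatures were raised by 9.35 °C to match UV melts.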

[2] = folding enthalpy; higher = less favourable; fluorescence melt of hairpins on a sequencing array, two-state fit; conditions: sodium 0.088 M
Procedure, shortened: as §1

Sequence | Tm [1] | folding enthalpy [2]
GTCTCTCCGAAAGGAGAC (((..(((....)))))) | 35.8 °C | -9.6 kcal/mol
GTACACGCGAAAGCGTAC (((..(((....)))))) | 35.5 °C | -8.06 kcal/mol
GTGAACGGAAACGTTCAC (((((((....))))))) | 67.8 °C | -30 kcal/mol
GCCTACGGAAACGTGGGC (((.(((....))).))) | 58.6 °C | -39.2 kcal/mol
GATCGAACGTTCGATC ((((((....)))))) | 56.7 °C | -49.3 kcal/mol
GATCCATGGATGGATC ((((((....)))))) | 53 °C | -39.1 kcal/mol
GATCCTTCAAAGGATC ((((((....)))))) | 52.9 °C | -33.5 kcal/mol
GATCTCGTAGGAGATC ((((((....)))))) | 56.6 °C | -33.9 kcal/mol
GGATTGGGAAACCGATCC ((((.((....)).)))) | 51 °C | -40.7 kcal/mol
GACTAGGGAAACCTAGCC (.(((((....))))).) | 38.4 °C | -19.7 kcal/mol
GGGAGCGAAAGCTAACCC ((((((....)))..))) | 45 °C | -16.1 kcal/mol
GATCTGGGTCAGATC ((((((...)))))) | 48.6 °C | -35.9 kcal/mol
GTCCCAGGAAACTGGGGC (.(((((....))))).) | 57.5 °C | -40.6 kcal/mol
GTATAGGGAAACCCATAC ((((.((....)).)))) | 31.8 °C | -16.1 kcal/mol
GTTCTCGAAAGAGGCAAC ((((((....)))..))) | 26.6 °C | -9.31 kcal/mol
GTTTCCCGAAAGGGCAAC (((.(((....))).))) | 42 °C | -21.7 kcal/mol
GATCAGACAACTGATC ((((((....)))))) | 45.9 °C | -32.3 kcal/mol
GTTTTTCGAAAGAAAAC (((.(((....)))))) | 35.8 °C | -21.4 kcal/mol
GTATACGGAAACGTACAC ((.((((....)))).)) | 32.4 °C | -18.6 kcal/mol

Sequence | Tm [1] | folding enthalpy [2]
GATCCTTTCAAGGATC ((((((....)))))) | 57.7 °C | -33.3 kcal/mol
GGTCTCGAAAGAGACACC ((((((....)))..))) | 48.4 °C | -9.21 kcal/mol
GGACCCGGAAACGGGTTC (.(((((....))))).) | 59.4 °C | -25.6 kcal/mol
GGGGTCACGAAAGTGCCC (((..(((....)))))) | 58.8 °C | -21.4 kcal/mol
GCGCTGCGAAAGCAATGC ((..(((....)))..)) | 47.8 °C | -18 kcal/mol
GTAATTCGAAAGAAGTAC (((.(((....))).))) | 42.3 °C | -25 kcal/mol
GTGTAGTCGAAAGACCAC (((..(((....)))))) | 42.1 °C | -19.5 kcal/mol
GTTGTAGGAAACTATAAC (((.(((....))).))) | 34 °C | -24.6 kcal/mol
GCCGAGCGAAAGCGCCGC ((.(.((....)).).)) | 41.9 °C | -12 kcal/mol
GTCCAGGGAAACCTGAAC ((.((((....)))).)) | 35.9 °C | -19.5 kcal/mol
GACTACCGAAAGGTTGTC (((.(((....))).))) | 53.1 °C | -31.3 kcal/mol
GTCGGCGAAAGCCTGAC ((((((....))).))) | 56.9 °C | -15.6 kcal/mol
GAAACGGGAAACCGTTCC (.(((((....))))).) | 39.4 °C | -14.6 kcal/mol
GCGGGACCGAAAGGTCGC (((..(((....)))))) | 56.3 °C | -11.5 kcal/mol
GCAAGGCGAAAGCCTGC (((.(((....)))))) | 66.5 °C | -19.8 kcal/mol
GCAAACCGAAAGGTTGC (((.(((....)))))) | 57.2 °C | -29.1 kcal/mol
GATCCCTCGGGGATC ((((((...)))))) | 62.9 °C | -34.5 kcal/mol
GCTTCTCGAAAGAGTAGC (((.(((....))).))) | 47.9 °C | -31.1 kcal/mol
GCACCGCGAAAGCAGTGC ((((.((....)).)))) | 65 °C | -25.6 kcal/mol
